In the series the target is Toll-like receptor 4/MD-2 (Homo sapiens, UniProt O00206+Q9Y6Y9). Briefly: Activation of TLR4/MD2 (unknown origin) expressed in HEK293 cells co-expressing CD14 assessed as induction of MyD88-dependent NF-kappaB activity after 24 hrs by NF-kappaB SEAP reporter gene assay. Type of series: cell-based. The settings on record: hek293, 24 h. In outline:
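HEK293 cells stably transfected with human TLR4, MD-2, CD14 and an NF-κB-inducible promoter driving secreted embryonic alkaline phosphatase (SEAP). Compounds formulated at 2 mg/mL in 2% aq. glycerol (stock), applied as a dose response for 24 h. Read-out was relative SEAP activity in cell culture supernatants.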

Toll-like receptor 4/MD-2, sequence (O00206 whole entry): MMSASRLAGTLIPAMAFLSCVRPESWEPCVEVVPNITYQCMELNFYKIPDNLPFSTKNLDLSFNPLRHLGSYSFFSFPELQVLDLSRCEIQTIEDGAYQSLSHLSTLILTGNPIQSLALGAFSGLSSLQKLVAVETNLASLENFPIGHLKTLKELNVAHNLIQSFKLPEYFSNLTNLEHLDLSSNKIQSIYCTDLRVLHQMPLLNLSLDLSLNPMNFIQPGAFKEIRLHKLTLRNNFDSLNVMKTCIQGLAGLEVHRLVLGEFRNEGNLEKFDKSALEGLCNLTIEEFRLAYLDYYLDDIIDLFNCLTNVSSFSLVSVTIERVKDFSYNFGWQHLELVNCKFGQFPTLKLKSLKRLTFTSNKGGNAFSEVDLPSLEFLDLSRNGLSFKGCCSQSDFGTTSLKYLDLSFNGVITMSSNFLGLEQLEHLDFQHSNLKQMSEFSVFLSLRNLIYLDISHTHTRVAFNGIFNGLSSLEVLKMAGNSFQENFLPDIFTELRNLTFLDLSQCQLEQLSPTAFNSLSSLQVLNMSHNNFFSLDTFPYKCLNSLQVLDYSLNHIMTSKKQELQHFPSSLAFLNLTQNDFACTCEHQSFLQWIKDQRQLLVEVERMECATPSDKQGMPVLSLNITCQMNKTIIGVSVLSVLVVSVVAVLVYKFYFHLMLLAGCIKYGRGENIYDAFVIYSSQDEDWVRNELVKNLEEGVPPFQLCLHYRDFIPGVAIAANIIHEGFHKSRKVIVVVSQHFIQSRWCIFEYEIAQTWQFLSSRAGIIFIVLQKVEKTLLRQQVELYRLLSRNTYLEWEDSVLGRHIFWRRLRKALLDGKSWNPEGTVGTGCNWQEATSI
Toll-like receptor 4/MD-2, sequence (Q9Y6Y9 whole entry): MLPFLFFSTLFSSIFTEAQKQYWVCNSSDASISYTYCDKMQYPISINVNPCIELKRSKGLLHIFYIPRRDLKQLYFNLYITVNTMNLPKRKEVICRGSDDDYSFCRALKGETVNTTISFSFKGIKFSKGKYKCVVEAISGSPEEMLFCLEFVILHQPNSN

For the compound `CCCCCCCCCCCCCC(=O)O[C@H](CCCCCCCCCCC)CC(=O)N[C@H]1[C@H](OC[C@H](NC(=O)C[C@@H](CCCCCCCCCCC)OC(=O)CCCCCCCCCCCCC)C(=O)O)O[C@H](CO)[C@@H](OP(=O)(O)O)[C@@H]1OC(=O)C[C@@H](CCCCCCCCCCC)OC(=O)CCCCCCCCCCCCC`, the Activity entry is recorded as “Non-toxic”. For the compound `CCCCCCCCCCC[C@H](CC(=O)N[C@H]1[C@H](OC[C@@H](NC(=O)C[C@@H](CCCCCCCCCCC)OC(=O)CCCCCCCCC)C(=O)O)O[C@H](CO)[C@@H](OP(=O)(O)O)[C@@H]1OC(=O)C[C@@H](CCCCCCCCCCC)OC(=O)CCCCCCCCC)OC(=O)CCCCCCCCC`, the Activity entry was “Toxic”.

Take `CCCCCCCCCCC[C@H](CC(=O)N[C@H]1[C@H](OC[C@@H](NC(=O)C[C@@H](CCCCCCCCCCC)OCCCCCCCCCC)C(=O)O)O[C@H](CO)[C@@H](OP(=O)(O)O)[C@@H]1OC(=O)C[C@@H](CCCCCCCCCCC)OCCCCCCCCCC)OCCCCCCCCCC`: the Activity result is “Non-toxic”.

As for `CCCCCCCCCCC[C@H](CC(=O)O[C@@H]1[C@@H](NC(=O)C[C@@H](CCCCCCCCCCC)OC(=O)CCCCCCCCC)[C@H](OC[C@@H](NC(=O)C[C@@H](CCCCCCCCCCC)OC(=O)CCCCCCCCC)C(=O)O)O[C@H](CO)[C@H]1OP(=O)(O)O)OCCCCCCCCCC`, the Activity entry was “Toxic”.

As for `CCCCCCCCCCC[C@H](CC(=O)N[C@H]1[C@H](OC[C@@H](NC(=O)C[C@@H](CCCCCCCCCCC)OC(=O)CCCCCCCCC)C(=O)O)O[C@H](CO)[C@@H](OP(=O)(O)O)[C@@H]1OC(=O)C[C@@H](CCCCCCCCCCC)OC(=O)CCCCCCCCC)OCCCCCCCCCC`, the Activity result is “Non-toxic”. Next, `CCCCCCCCCCC[C@H](CC(=O)N[C@H](CO[C@@H]1O[C@H](CO)[C@@H](OP(=O)(O)O)[C@H](OC(=O)C[C@@H](CCCCCCCCCCC)OC(=O)CCCCCCCCC)[C@H]1NC(=O)C[C@@H](CCCCCCCCCCC)OC(=O)CCCCCCCCC)C(=O)O)OCCCCCCCCCC`: “Non-toxic”. `CCCCCCCCCCC[C@H](CC(=O)N[C@H]1[C@H](OC[C@@H](NC(=O)C[C@@H](CCCCCCCCCCC)OCCCCCCCCCC)C(=O)O)O[C@H](CO)[C@@H](OP(=O)(O)O)[C@@H]1OC(=O)C[C@@H](CCCCCCCCCCC)OC(=O)CCCCCCCCC)OCCCCCCCCCC`: the Activity entry was “Non-toxic”. Consider `CCCCCCCCCCC[C@H](CC(=O)N[C@H](CO[C@@H]1O[C@H](CO)[C@@H](OP(=O)(O)O)[C@H](OC(=O)C[C@@H](CCCCCCCCCCC)OCCCCCCCCCC)[C@H]1NC(=O)C[C@@H](CCCCCCCCCCC)OC(=O)CCCCCCCCC)C(=O)O)OCCCCCCCCCC`, for which the Activity result is recorded as “Toxic”.

On to `CCCCCCCCCCC[C@H](CC(=O)N[C@H]1[C@H](OC[C@@H](NC(=O)C[C@@H](CCCCCCCCCCC)OC(=O)CCCCCCCCC)C(=O)O)O[C@H](CO)[C@@H](OP(=O)(O)O)[C@@H]1OC(=O)C[C@@H](CCCCCCCCCCC)OCCCCCCCCCC)OCCCCCCCCCC`, for which the Activity entry is on record as “Toxic”. On to `CCCCCCCCCCC[C@H](CC(=O)N[C@H]1[C@H](OC[C@H](NC(=O)C[C@@H](CCCCCCCCCCC)OC(=O)CCCCCCCCC)C(=O)O)O[C@H](CO)[C@@H](OP(=O)(O)O)[C@@H]1OC(=O)C[C@@H](CCCCCCCCCCC)OC(=O)CCCCCCCCC)OC(=O)CCCCCCCCC`, for which the Activity entry is reported as “Toxic”. Turning to `CCCCCCCCCCC[C@H](CC(=O)N[C@H]1[C@H](OC[C@H](NC(=O)C[C@@H](CCCCCCCCCCC)OCCCCCCCCCC)C(=O)O)O[C@H](CO)[C@@H](OP(=O)(O)O)[C@@H]1OC(=O)C[C@@H](CCCCCCCCCCC)OCCCCCCCCCC)OCCCCCCCCCC`, the Activity entry was “Toxic”.
